Test results: article PMC3517043 (ChemMedChem, 2012)
Values after ≈ are worked out from the molar mass of the structure shown. Where two headings read alike, the source gives them in different places. Square brackets hold non-standard residues; d marks the D form. Ends that are not written are not given here. Peptide text beside a SMILES is read from it. NMeI = CC[C@H](C)[C@H](NC)C(=O)O; NMeV = CN[C@H](C(=O)O)C(C)C; NMeA = CN[C@@H](C)C(=O)O; Sar = CNCC(=O)O

What was measured:
[1] = system: Aβ42-induced toxicity in differentiated PC-12 cells; type: cell-based, rat; conditions: for IC50: 24 h; for Decrease in activity relative to the corresponding N-Me-A analogue (MTT): original side-chain restored versus N-Me-A at the same position
[2] = system: Aβ42-induced toxicity in differentiated PC-12 cells; type: cell-based, rat; conditions: for IC50: 48 h; for Decrease in activity relative to the corresponding N-Me-A analogue (LDH): original side-chain restored versus N-Me-A at the same position
[3] = Solubility by filtration assay; type: physicochemical; conditions: pH 7.4
[4] = system: mouse primary hippocampal neurons; conditions: cited from earlier work
Aβ42 = conditions: read-out: IC50, inhibition of Aβ42 hexamer formation; photo-induced cross-linking of unmodified proteins; cited from earlier work
[5] = system: differentiated PC-12 cells; experiment: Toxicity of peptides alone, MTT cell viability assay; type: cell-based, rat; conditions: peptide alone at 50 μM, 24 h
Summary of the method: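 PC-12 cells differentiated with nerve growth factor (50 ng/mL) for 48 h. Peptide dissolved in a small amount of 60 mM NaOH, diluted to 50 μM in culture medium, and incubated alone with cells for 24 h. Viability read by MTT kit. Controls were NaOH at matching concentration and medium alone. Percentage viability was scaled to 1 μM staurosporine, taken as 100% loss.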

## CC[C@H](C)[C@H](N)C(=O)N[C@H](C(=O)NCC(=O)N[C@@H](CC(C)C)C(=O)N[C@@H](CCSC)C(=O)N[C@H](C(=O)NCC(=O)NCC(=O)N(C)[C@H](C(=O)N[C@H](C(=O)N[C@H](C(=O)N[C@@H](C)C(=O)O)[C@@H](C)CC)C(C)C)C(C)C)C(C)C)[C@@H](C)CC [[N-Me-V9]Aβ(31–42), IIGLMVGG-(N-Me)V-VIA] (H-IIGLMVGG[NMeV]VIA-OH; N-terminus assumed)
[1]
  IC50: 6 ± 1 µM
[2]
  IC50: 67 ± 8 µM
  Decrease in activity relative to the corresponding N-Me-A analogue (LDH): 9.6 fold
[3]; 10 mM sodium phosphate buffer
  solubility at 1 min: 136 ± 18 µM (≈ 157 µg/mL)

## CC[C@H](C)[C@H](N)C(=O)N[C@H](C(=O)NCC(=O)N[C@@H](CC(C)C)C(=O)N[C@@H](CCSC)C(=O)N[C@H](C(=O)NCC(=O)NCC(=O)N(C)[C@@H](C)C(=O)N[C@H](C(=O)N[C@H](C(=O)N[C@@H](C)C(=O)O)[C@@H](C)CC)C(C)C)C(C)C)[C@@H](C)CC [[N-Me-A9]Aβ(31–42), IIGLMVGG-(N-Me)A-VIA] (H-IIGLMVGG[NMeA]VIA-OH; N-terminus assumed)
[1]
  IC50: 6 ± 1 µM
[1]; relative to Aβ(31–42)
  Improvement of IC50 relative to the parent peptide (MTT): 3 fold
[2]
  IC50: 7 ± 1 µM
[2]; relative to Aβ(31–42)
  Improvement of IC50 relative to the parent peptide (LDH): 6 fold
[3]; 10 mM sodium phosphate buffer
  solubility at 1 min: 115 ± 21 µM (≈ 130 µg/mL)

## CC[C@H](C)[C@H](N)C(=O)N[C@H](C(=O)NCC(=O)N[C@@H](CC(C)C)C(=O)N[C@@H](CCSC)C(=O)N[C@H](C(=O)NCC(=O)N(C)[C@@H](C)C(=O)N[C@H](C(=O)N[C@H](C(=O)N[C@H](C(=O)N[C@@H](C)C(=O)O)[C@@H](C)CC)C(C)C)C(C)C)C(C)C)[C@@H](C)CC [[N-Me-A8]Aβ(31–42), IIGLMVG-(N-Me)A-WIA] (H-IIGLMVG[NMeA]VVIA-OH; N-terminus assumed)
[1]
  IC50: 12 ± 1 µM
[2]
  IC50: 14 ± 1 µM
[3]; 10 mM sodium phosphate buffer
  solubility at 1 min: 41 ± 12 µM (≈ 48 µg/mL)

## CC[C@H](C)[C@H](N)C(=O)N[C@H](C(=O)NCC(=O)N[C@@H](CC(C)C)C(=O)N[C@@H](CCSC)C(=O)N[C@H](C(=O)NCC(=O)NCC(=O)N[C@H](C(=O)N[C@H](C(=O)N(C)[C@@H](C)C(=O)N[C@@H](C)C(=O)O)C(C)C)C(C)C)C(C)C)[C@@H](C)CC [[N-Me-A11]Aβ(31–42), IIGLMVGGW-(N-Me)A-A] (H-IIGLMVGGVV[NMeA]A-OH; N-terminus assumed)
[1]
  IC50: 10 ± 1 µM
[2]
  IC50: 37 ± 3 µM
[3]; 10 mM sodium phosphate buffer
  solubility at 1 min: 86 ± 22 µM (≈ 95.8 µg/mL)

## CC[C@H](C)[C@H](N)C(=O)N[C@H](C(=O)NCC(=O)N[C@@H](CC(C)C)C(=O)N[C@@H](CCSC)C(=O)N[C@H](C(=O)NCC(=O)NCC(=O)N[C@H](C(=O)N[C@H](C(=O)N(C)[C@H](C(=O)N[C@@H](C)C(=O)O)[C@@H](C)CC)C(C)C)C(C)C)C(C)C)[C@@H](C)CC [[N-Me-I11]Aβ3(31–42), IIGLMVGGW-(N-Me)I-A] (H-IIGLMVGGVV[NMeI]A-OH; N-terminus assumed)
[1]
  IC50: 13 ± 1 µM
[2]
  IC50: 49 ± 3 µM
[3]; 10 mM sodium phosphate buffer
  solubility at 1 min: 132 ± 34 µM (≈ 153 µg/mL)

## IIGLMVGGVVIA-OH [Aβ(31–42), IIGLMVGGVVIA]
[1]
  IC50: 18 ± 1 µM
[4]
  Rescue from Aβ42-induced inhibition of miniature excitatory postsynaptic current frequency: rescued
[2]
  IC50: 43 ± 2 µM
[3]
  solubility at 1 min: 25 ± 4 µM
Aβ42
  IC50: 23 ± 4 µM

## CC[C@H](C)[C@H](NC)C(=O)N[C@H](C(=O)NCC(=O)N[C@@H](CC(C)C)C(=O)N[C@@H](CCSC)C(=O)N[C@H](C(=O)NCC(=O)NCC(=O)N[C@H](C(=O)N[C@H](C(=O)N[C@H](C(=O)N[C@@H](C)C(=O)O)[C@@H](C)CC)C(C)C)C(C)C)C(C)C)[C@@H](C)CC [[N-Me-I1]Aβ3(31–42), (N-Me)I-IGLMVGGWIA] (H-[NMeI]IGLMVGGVVIA-OH; N-terminus assumed)
[5]; listed as [N-Me-I1]Aβ(31–42)
  Toxicity of the peptide itself (cell viability, MTT): as toxic as [N-Me-A1]Aβ(31–42)
[3]; 10 mM sodium phosphate buffer
  solubility at 1 min: 7 ± 1 µM (≈ 8.09 µg/mL)

## CC[C@H](C)[C@H](N)C(=O)N[C@H](C(=O)N(C)[C@@H](C)C(=O)N[C@@H](CC(C)C)C(=O)N[C@@H](CCSC)C(=O)N[C@H](C(=O)NCC(=O)NCC(=O)N[C@H](C(=O)N[C@H](C(=O)N[C@H](C(=O)N[C@@H](C)C(=O)O)[C@@H](C)CC)C(C)C)C(C)C)C(C)C)[C@@H](C)CC [[N-Me-A3]Aβ(31–42), II-(N-Me)A-LMVGGWIA]
[1]
  IC50: 18 ± 1 µM
[2]
  IC50: 34 ± 3 µM
[3]; 10 mM sodium phosphate buffer
  solubility at 1 min: 102 ± 16 µM (≈ 119 µg/mL)

## CC[C@H](C)[C@H](N)C(=O)N[C@H](C(=O)NCC(=O)N(C)[C@@H](C)C(=O)N[C@@H](CCSC)C(=O)N[C@H](C(=O)NCC(=O)NCC(=O)N[C@H](C(=O)N[C@H](C(=O)N[C@H](C(=O)N[C@@H](C)C(=O)O)[C@@H](C)CC)C(C)C)C(C)C)C(C)C)[C@@H](C)CC [[N-Me-A4]Aβ(31–42), IIG-(N-Me)A-MVGGWIA] (H-IIG[NMeA]MVGGVVIA-OH; N-terminus assumed)
[3]; 10 mM sodium phosphate buffer
  solubility at 1 min: 127 ± 37 µM (≈ 141 µg/mL)

## CC[C@H](C)[C@H](N)C(=O)N[C@H](C(=O)NCC(=O)N[C@@H](CC(C)C)C(=O)N[C@@H](CCSC)C(=O)N[C@H](C(=O)NCC(=O)NCC(=O)N[C@H](C(=O)N(C)[C@@H](C)C(=O)N[C@H](C(=O)N[C@@H](C)C(=O)O)[C@@H](C)CC)C(C)C)C(C)C)[C@@H](C)CC [[N-Me-A10]Aβ(31–42), IIGLMVGGV-(N-Me)A-IA]
[3]
  solubility at 1 min: 121 ± 28 µM (≈ 136 µg/mL)

## CC[C@H](C)[C@H](N)C(=O)N[C@H](C(=O)NCC(=O)N[C@@H](CC(C)C)C(=O)N(C)[C@@H](C)C(=O)N[C@H](C(=O)NCC(=O)NCC(=O)N[C@H](C(=O)N[C@H](C(=O)N[C@H](C(=O)N[C@@H](C)C(=O)O)[C@@H](C)CC)C(C)C)C(C)C)C(C)C)[C@@H](C)CC [[N-Me-A5]Aβ(31–42), IIGL-(N-Me)A-VGGWIA] (H-IIGL[NMeA]VGGVVIA-OH; N-terminus assumed)
[3]; 10 mM sodium phosphate buffer
  solubility at 1 min: 105 ± 20 µM (≈ 115 µg/mL)

## CC[C@H](C)[C@H](N)C(=O)N[C@H](C(=O)N(C)CC(=O)N[C@@H](CC(C)C)C(=O)N[C@@H](CCSC)C(=O)N[C@H](C(=O)NCC(=O)NCC(=O)N[C@H](C(=O)N[C@H](C(=O)N[C@H](C(=O)N[C@@H](C)C(=O)O)[C@@H](C)CC)C(C)C)C(C)C)C(C)C)[C@@H](C)CC [[N-Me-G3]Aβ(31–42), II-(N-Me)G-LMVGGWIA]
[1]
  IC50: 26 ± 1 µM
  Decrease in activity relative to the corresponding N-Me-A analogue (MTT): 1.4 fold
[3]; 10 mM sodium phosphate buffer
  solubility at 1 min: 118 ± 11 µM (≈ 136 µg/mL)

## CC[C@H](C)[C@H](N)C(=O)N[C@H](C(=O)NCC(=O)N[C@@H](CC(C)C)C(=O)N[C@@H](CCSC)C(=O)N[C@H](C(=O)NCC(=O)NCC(=O)N[C@H](C(=O)N[C@H](C(=O)N[C@H](C(=O)N(C)[C@@H](C)C(=O)O)[C@@H](C)CC)C(C)C)C(C)C)C(C)C)[C@@H](C)CC [[N-Me-A12]Aβ(31–42)] (H-IIGLMVGGVVI[NMeA]-OH; N-terminus assumed)
[3]; 10 mM sodium phosphate buffer
  solubility at 1 min: 28 ± 13 µM (≈ 32.4 µg/mL)

## CC[C@H](C)[C@H](NC(=O)[C@H](C)NC)C(=O)NCC(=O)N[C@@H](CC(C)C)C(=O)N[C@@H](CCSC)C(=O)N[C@H](C(=O)NCC(=O)NCC(=O)N[C@H](C(=O)N[C@H](C(=O)N[C@H](C(=O)N[C@@H](C)C(=O)O)[C@@H](C)CC)C(C)C)C(C)C)C(C)C [[N-Me-A1]Aβ(31–42), (N-Me)A-IGLMVGGWIA] (H-[NMeA]IGLMVGGVVIA-OH; N-terminus assumed)
[5]
  Toxicity of the peptide itself (cell viability, MTT): toxic
[3]; 10 mM sodium phosphate buffer
  solubility at 1 min: 8 ± 1 µM (≈ 8.91 µg/mL)

## CC[C@H](C)[C@H](N)C(=O)N[C@H](C(=O)NCC(=O)N[C@@H](CC(C)C)C(=O)N[C@@H](CCSC)C(=O)N[C@H](C(=O)N(C)[C@@H](C)C(=O)NCC(=O)N[C@H](C(=O)N[C@H](C(=O)N[C@H](C(=O)N[C@@H](C)C(=O)O)[C@@H](C)CC)C(C)C)C(C)C)C(C)C)[C@@H](C)CC [[N-Me-A7]Aβ(31–42), IIGLMV-(N-Me)A-GWIA] (H-IIGLMV[NMeA]GVVIA-OH; N-terminus assumed)
[3]; 10 mM sodium phosphate buffer
  solubility at 1 min: 88 ± 14 µM (≈ 103 µg/mL)

## CC[C@H](C)[C@H](N)C(=O)N[C@H](C(=O)NCC(=O)N[C@@H](CC(C)C)C(=O)N[C@@H](CCSC)C(=O)N[C@H](C(=O)NCC(=O)N(C)CC(=O)N[C@H](C(=O)N[C@H](C(=O)N[C@H](C(=O)N[C@@H](C)C(=O)O)[C@@H](C)CC)C(C)C)C(C)C)C(C)C)[C@@H](C)CC [[N-Me-G8]Aβ(31–42), IIGLMVG-(N-Me)G-WIA] (H-IIGLMVG[Sar]VVIA-OH; N-terminus assumed)
[1]
  IC50: 28 ± 1 µM
  Decrease in activity relative to the corresponding N-Me-A analogue (MTT): 2.3 fold
[2]
  IC50: 71 ± 20 µM
  Decrease in activity relative to the corresponding N-Me-A analogue (LDH): 5.0 fold
[3]; 10 mM sodium phosphate buffer
  solubility at 1 min: 18 ± 2 µM (≈ 20.8 µg/mL)

## CC[C@H](C)[C@H](N)C(=O)N[C@H](C(=O)NCC(=O)N[C@@H](CC(C)C)C(=O)N[C@@H](CCSC)C(=O)N(C)[C@@H](C)C(=O)NCC(=O)NCC(=O)N[C@H](C(=O)N[C@H](C(=O)N[C@H](C(=O)N[C@@H](C)C(=O)O)[C@@H](C)CC)C(C)C)C(C)C)[C@@H](C)CC [[N-Me-A6]Aβ(31–42), IIGLM-(N-Me)A-GGWIA] (H-IIGLM[NMeA]GGVVIA-OH; N-terminus assumed)
[3]; 10 mM sodium phosphate buffer
  solubility at 1 min: 87 ± 18 µM (≈ 98.1 µg/mL)

## CC[C@H](C)[C@H](N)C(=O)N(C)[C@@H](C)C(=O)NCC(=O)N[C@@H](CC(C)C)C(=O)N[C@@H](CCSC)C(=O)N[C@H](C(=O)NCC(=O)NCC(=O)N[C@H](C(=O)N[C@H](C(=O)N[C@H](C(=O)N[C@@H](C)C(=O)O)[C@@H](C)CC)C(C)C)C(C)C)C(C)C [[N-Me-A2]Aβ(31–42), I-(N-Me)A-GLMVGGWIA] (H-I[NMeA]GLMVGGVVIA-OH; N-terminus assumed)
[3]; 10 mM sodium phosphate buffer
  solubility at 1 min: 101 ± 18 µM (≈ 112 µg/mL)
